Assay outcomes as filed in PubChem.
Apaf-1 act: human Apaf-1 activation; activity change, negative = activation, % at 20 µM; Apaf-1 apoptosome caspase-3 activation, DEVD-Rh110 fluorescence; hits give low values; hit rate 0.31% among 330,000;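 active means activity change at or below -40% at 20 µM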
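System: Reconstituted apoptosome of Apaf-1, cytochrome c, caspase-9, procaspase-3 | Reagent: dATP, cytochrome c, and (Z-DEVD)2-Rh110 caspase-3 substrate | Times: 30 min compound preincubation and 50 min reaction, both room temperature | Detection: Caspase-3-released Rh110 fluorescence, 540 nm emission, 480 nm excitation | Measure: Caspase-3 activity via Apaf-1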
Rh110 act interf: interferes with Rh110 fluorescence, flagging false Apaf-1 activators; fluorescence interference (activity change), % at 20 µM, hits read low; 980 tested, under 10 active; Rh110 fluorescence interference, quenched caspase reaction, Ex480/Em540; shares compounds with Apaf-1 act; AID 504616;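 active means mean activity change at or below -40% when tested at 20 µM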
Apaf-1 act conf: Apaf-1 (human) activation, single-dose confirmed; shares compounds with Apaf-1 act; reconstituted apoptosome caspase-3 activity, DEVD-Rh110 fluorescence; hits give low values; activity change, negative = activation, % at 20 µM; hit rate 5% among 980; AID 504617;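 active means mean activity change at or below -40%, meaning activation of 40% or more, at 20 µM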
Numbers without * were called inactive; + = active, no number. These entries were drawn from the full list.

SMILES	Apaf-1 act	others
CCOC(=O)C1CCCN(C(=O)c2cccc(S(=O)(=O)N(C)c3c(C)n(C)n(-c4ccccc4)c3=O)c2)C1 (stereo unspecified)	49
NC(=O)CSc1nc2c(sc3ccccc32)c(=O)n1CCCN1CCOCC1	-236*	Rh110 act interf=4;Apaf-1 act conf=7
CN(Cc1ccccc1)C(=O)CN1C(=O)NC(C)(c2ccc(C(C)(C)C)cc2)C1=O (stereo unspecified)	42
Cc1ccc(SC2=C(Sc3ccc(C)cc3)C(=O)c3ccccc3C2=O)cc1	64
Cc1ccc(NC2=C(NC(=O)c3ccccc3)C(=O)c3ccccc3C2=O)cc1Cl	67
COc1ccc(CCN2C(=O)c3[nH]nc(-c4ccccc4O)c3C2c2cccc(Cl)c2)cc1 (stereo unspecified)	41
OCCC1CN(Cc2ccc3ncccc3c2)CCN1Cc1ccccc1 (stereo unspecified)	-247*	Rh110 act interf=-1;Apaf-1 act conf=8
Clc1ccc(-c2cn3nc4c(nc3n2)CCCC4)cc1	65
Cc1cccc(OCCCC(=O)NNC(=O)CCN2CCN(c3ccccc3)CC2)c1	-630*	Rh110 act interf=-2;Apaf-1 act conf=12
C#CCOCCOCCOCCNc1nc(N2CCN(C(=O)CCCCCCCCCCNC(=O)[C@@H](CCSC)n3cc(CCO)nn3)CC2)nc(N2CCN(C(=O)CCCCCCCCCCNC(=O)[C@H]([C@@H](C)CC)n3cc(CCCCCN)nn3)CC2)n1	51
C#CCOCCOCCOCCNc1nc(N2CCN(C(=O)[C@H](CCCCN)n3cc([C@@H](N)C(C)CC)nn3)CC2)nc(N2CCN(C(=O)[C@H](Cc3cc4ccccc4[nH]3)n3cc([C@@H](N)C(C)CC)nn3)CC2)n1 (stereo partly specified)	53
COCCn1c(N)c(C#N)c2nc3ccccc3nc21	52
Clc1ccc(OCCSc2nnnn2C2CCCCC2)cc1	65
COc1cccc(-c2sc3ccccc3c2-c2ccc(OCCN3CCCC3)cc2)c1	71
CC1=NN(c2ccc(S(=O)(=O)O)cc2Cl)C(=O)C1	66
Cc1ccc(-c2cc(C(=O)O)c3cc(Br)ccc3n2)s1	11
CCOC(=O)c1ccc(NC(=S)NC(=O)c2nn(CC)cc2Br)cc1	-51*	Rh110 act interf=0;Apaf-1 act conf=11
COC(=O)c1ccc(/C=C2/SC(=S)N(CCCC(=O)Nc3ccc(O)cc3)C2=O)cc1	-67*	Rh110 act interf=-1;Apaf-1 act conf=-27
Cc1ccc(C)c(S(=O)(=O)c2c(C)cc(C)nc2Cl)c1	-303*	Rh110 act interf=1;Apaf-1 act conf=8
CCc1ccc2nc(N(CCCN(C)C)C(=O)c3ccc(S(=O)(=O)N(C)C4CCCCC4)cc3)sc2c1	54
O=C1NC(c2ccc(-c3ccccc3[N+](=O)[O-])o2)C(C(=O)c2ccc(F)cc2)C(O)(C(F)(F)F)N1 (stereo unspecified)	51
COc1cc(/C=C2/C(=O)N(c3ccc(Br)cc3)N=C2C)cc(OC)c1OC	94
CCc1ccccc1OCC(=O)Nc1ccc(N2CCCC2)cc1C	43
COc1ccc(-c2cc(C(=O)N3CCN(C(c4ccccc4)c4ccccc4)CC3)no2)cc1OC	-159*	Rh110 act interf=-6;Apaf-1 act conf=10
Cc1cccnc1NC(=O)c1ccc(OCC2CCCO2)cc1 (stereo unspecified)	54
SMILES	Apaf-1 act	others
C#CCOCCOCCOCCNc1nc(N2CCN(C(=O)CCCCCCCCCCNC(=O)[C@H](CO)n3cc(CCCCCN)nn3)CC2)nc(N2CCN(C(=O)CCCCCCCCCCNC(=O)[C@H](CCCN=C(N)N)n3cc(C[C@@H](C)CC)nn3)CC2)n1	61
Cc1cccc(NC(=O)CCN2CCC(C)CC2)c1	-54*	Rh110 act interf=2;Apaf-1 act conf=1
CC1=NN(c2ccccc2)C(=O)C1	41
COc1ccc(-c2cc(=O)n(CCC#N)[nH]2)cc1	94
CCCCCCSc1cccc(-c2nc3cc(C)ccn3c2NCc2ccccc2)c1	40
C#CCOCCOCCOCCNc1nc(N2CCN(C(=O)CCCCCCCCCCNC(=O)[C@H](CCCCN)n3cc(CCO)nn3)CC2)nc(N2CCN(C(=O)CCCCCCCCCCNC(=O)[C@H](CCCN=C(N)N)n3cc(C[C@@H](C)CC)nn3)CC2)n1	78
COc1ccc(NC(=O)c2c[nH]n3c(=O)cc(C4CCN(C(=O)OC(C)(C)C)CC4)nc23)cc1Cl	42
COC(=O)C1=C(C)N(Cc2ccccc2)C(=NCc2cccc(C(F)(F)F)c2)N[C@H]1c1cccc(C(F)(F)F)c1	74
ONc1cccnc1-n1nc(C(F)(F)F)cc1C(F)(F)F	47
Cc1nn(-c2ccccc2)c2c1C(c1ccccc1)C(C#N)=C(N)O2 (stereo unspecified)	97
COCCCC1CCN(Cc2nc(-c3ccccc3)no2)CC1	-51*	Rh110 act interf=7;Apaf-1 act conf=11
COc1ccc(CCn2c(N)c(C#N)c3nc4ccccc4nc32)cc1OC	60
